Assay results as given in ChEMBL document CHEMBL3352527, “Phosphorus-nitrogen compounds. Part 29. Syntheses, crystal structures, spectroscopic and stereogenic properties, electrochemical investigations, antituberculosis, antimicrobial and cytotoxic activities and DNA interactions of ansa-spiro-ansa cyclotetraphosphazenes” (2014).
Activity calls are given as the source filed them. No cut-off for these calls is given here.

How the values were obtained:
MCF7 = test: Cytotoxicity against human MCF7 cells assessed as reduction in cell viability at 1 mg/ml after 24 hrs by MTT assay; assay type: functional
In short: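 Cells were exposed to compounds for 24 h, then to MTT for 4 h. Formazan was dissolved in DMSO and absorbance read at 540 nm. Relative viability (%) was determined, with cisplatin as positive control.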

Escherichia coli [1] = test: Antimicrobial activity against Escherichia coli ATCC 25922 at 10 ug after 18 hrs by agar well diffusion assay; assay type: functional; settings: ATCC 25922, 18 h, read-out: DIZ
In short: (§1)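 Agar-well diffusion with ampicillin and chloramphenicol as reference antibacterials. Bacteria were grown to exponential phase in nutrient broth at 37 °C for 18 h and adjusted to 10^8 cfu/mL against McFarland density. The suspension was mixed into medium and poured into plates, and 6.0 mm wells were cut. After incubation, inhibition zone diameter was read in mm. Values are the mean of three experiments.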

Bacillus cereus [2] = test: Antimicrobial activity against Bacillus cereus NRRL-B-3711 at 10 ug after 18 hrs by agar well diffusion assay; assay type: functional; settings: NRRL-B-3711, 18 h, read-out: DIZ; in short: as §1
Escherichia coli [3] = test: Antimicrobial activity against Escherichia coli ATCC 35218 at 10 ug after 18 hrs by agar well diffusion assay; assay type: functional, organism-based
Bacillus spizizenii [4] = test: Antimicrobial activity against Bacillus subtilis ATCC 6633 at 10 ug after 18 hrs by agar well diffusion assay; assay type: functional; settings: ATCC 6633, 18 h, read-out: DIZ; in short: as §1
Pseudomonas aeruginosa [5] = test: Antimicrobial activity against Pseudomonas aeruginosa ATCC 27853 at 10 ug after 18 hrs by agar well diffusion assay; assay type: functional; settings: ATCC 27853, 18 h, read-out: DIZ; in short: as §1
Staphylococcus aureus [6] = test: Antimicrobial activity against Staphylococcus aureus ATCC 25923 at 10 ug after 18 hrs by agar well diffusion assay; assay type: functional; settings: ATCC 25923, 18 h, read-out: DIZ; in short: as §1
Bacillus spizizenii [7] = test: Antimicrobial activity against Bacillus subtilis ATCC 6633 at 2500 uM after 18 hrs by agar well diffusion assay; assay type: functional; settings: ATCC 6633, 18 h, read-out: DIZ
In short: (§2)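 Bacteria were grown to exponential phase in nutrient broth at 37 °C for 18 h and adjusted to 10^8 cfu/mL against McFarland density. The culture suspension was mixed into the medium and poured into plates with 6.0 mm wells. Each well received 50 of the compound solution in DMSO. Inhibition zone diameter was read in mm; the value is the mean of three experiments.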

Escherichia coli [8] = test: Binding affinity to Escherichia coli pBR322 plasmid DNA assessed as retardation of electrophoretic migration of supercoiled form I DNA at 312 to 5000 uM after 24 hrs by agarose gel electrophoresis
In short: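 pBR322 plasmid DNA was incubated with the compounds at 37 °C for 24 h in the dark. Mixtures were run on a 1% agarose gel in TAE buffer (pH 8.0) for 3 h at 60 V. Mobility of supercoiled form I and nicked form II DNA was compared with untreated plasmid.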

Escherichia coli [9] = test: Antimicrobial activity against Escherichia coli ATCC 25922 after 18 hrs by agar well diffusion assay; assay type: functional; in short: as §2
Bacillus cereus [10] = test: Antimicrobial activity against Bacillus cereus NRRL-B-3711 after 18 hrs by agar well diffusion assay; assay type: functional; in short: as §2
Bacillus spizizenii [11] = test: Antimicrobial activity against Bacillus subtilis ATCC 6633 after 18 hrs by agar well diffusion assay; assay type: functional; in short: as §2
Candida albicans = test: Antimicrobial activity against Candida albicans ATCC 10231 at 50 ug after 18 hrs by agar well diffusion assay; assay type: functional; settings: ATCC 10231, 18 h, read-out: DIZ
Candida tropicalis = test: Antimicrobial activity against Candida tropicalis ATCC 13803 at 50 ug after 18 hrs by agar well diffusion assay; assay type: functional; settings: ATCC 13803, 18 h, read-out: DIZ
Escherichia coli [12] = test: Antimicrobial activity against Escherichia coli ATCC 25922 at 30 ug after 18 hrs by agar well diffusion assay; assay type: functional; settings: ATCC 25922, 18 h, read-out: DIZ; in short: as §1
Bacillus cereus [13] = test: Antimicrobial activity against Bacillus cereus NRRL-B-3711 at 30 ug after 18 hrs by agar well diffusion assay; assay type: functional; settings: NRRL-B-3711, 18 h, read-out: DIZ; in short: as §1
Escherichia coli [14] = test: Antimicrobial activity against Escherichia coli ATCC 35218 at 30 ug after 18 hrs by agar well diffusion assay; assay type: functional; settings: ATCC 35218, 18 h, read-out: DIZ; in short: as §1
Bacillus spizizenii [15] = test: Antimicrobial activity against Bacillus subtilis ATCC 6633 at 30 ug after 18 hrs by agar well diffusion assay; assay type: functional; settings: ATCC 6633, 18 h, read-out: DIZ; in short: as §1
Staphylococcus aureus [16] = test: Antimicrobial activity against Staphylococcus aureus ATCC 25923 at 30 ug after 18 hrs by agar well diffusion assay; assay type: functional; settings: ATCC 25923, 18 h, read-out: DIZ; in short: as §1
Pseudomonas aeruginosa [17] = test: Antimicrobial activity against Pseudomonas aeruginosa ATCC 27853 at 30 ug after 18 hrs by agar well diffusion assay; assay type: functional; settings: ATCC 27853, 18 h, read-out: DIZ; in short: as §1

ClP12=NP34=N[P@](Cl)(=NP(N5CCC6(CC5)OCCO6)(N5CCC6(CC5)OCCO6)=N1)Oc1ccccc1CN3CCN4Cc1ccccc1O2 (single isomer, unassigned)
Activity (MCF7): inactive

CC1(C)S[C@@H]2[C@H](NC(=O)[C@H](N)c3ccccc3)C(=O)N2[C@H]1C(=O)O [AMPICILLIN]
zone of inhibition at 10 µg/disc (Escherichia coli [1]): 20.3 mm
zone of inhibition at 10 µg/disc (Bacillus cereus [2]): 10 mm
diameter of the inhibition zone (DIZ) (Escherichia coli [3]): inactive
zone of inhibition at 10 µg/disc (Bacillus spizizenii [4]): 30.3 mm
zone of inhibition at 10 µg/disc (Pseudomonas aeruginosa [5]): 28 mm
zone of inhibition at 10 µg/disc (Staphylococcus aureus [6]): 35 mm

ClP12=NP34=NP(Cl)(=NP(N5CCC6(CC5)OCCO6)(N5CCC6(CC5)OCCO6)=N1)Oc1ccccc1CN3CCCN4Cc1ccccc1O2 (single isomer, unassigned)
Activity (MCF7): inactive
zone of inhibition at 2500 µM (Bacillus spizizenii [7]): 7 mm

ClP12=NP34=N[P@](Cl)(=NP(N5CCCCC5)(N5CCCCC5)=N1)Oc1ccccc1CN3CCCN4Cc1ccccc1O2 (single isomer, unassigned)
Activity (MCF7): 40%
zone of inhibition at 2500 µM (Bacillus spizizenii [7]): 9 mm
Activity (Escherichia coli [8]): Active

C1CC2(CCN1)OCCO2
diameter of the inhibition zone (DIZ) (Escherichia coli [9]): 11 mm
diameter of the inhibition zone (DIZ) (Bacillus cereus [10]): 13 mm
diameter of the inhibition zone (DIZ) (Bacillus spizizenii [11]): 12 mm

Cl[P@@]12=NP34=N[P@](Cl)(=NP(N5CCC6(CC5)OCCO6)(N5CCC6(CC5)OCCO6)=N1)Oc1ccccc1CN3CCCN4Cc1ccccc1O2 (mixture of isomers)
Activity (MCF7): inactive

Cl[P@@]12=NP34=N[P@](Cl)(=NP(N5CCCCC5)(N5CCCCC5)=N1)Oc1ccccc1CN3CCN4Cc1ccccc1O2 (mixture of isomers)
Activity (MCF7): 40%
Activity (Escherichia coli [8]): Active

[K+].[K+].[O-]c1ccccc1CNCCCNCc1ccccc1[O-]
diameter of the inhibition zone (DIZ) (Escherichia coli [9]): 10.3 mm
diameter of the inhibition zone (DIZ) (Bacillus cereus [10]): 11 mm

ClP12=NP(N3CCC4(CC3)OCCO4)(N3CCC4(CC3)OCCO4)=N[P@@]3(Cl)=N[P@]4(=N1)N(CCN4Cc1ccccc1O3)Cc1ccccc1O2 (single isomer, unassigned)
Activity (MCF7): inactive

C1CCNCC1 [PIPERIDINE]
diameter of the inhibition zone (DIZ) (Escherichia coli [9]): 11 mm
diameter of the inhibition zone (DIZ) (Bacillus cereus [10]): 13 mm

CC(=O)N1CCN(c2ccc(OCC3COC(Cn4ccnc4)(c4ccc(Cl)cc4Cl)O3)cc2)CC1 (stereo unspecified) [KETOCONAZOLE]
zone of inhibition at 50 µg/disc (Candida albicans): 30 mm
zone of inhibition at 50 µg/disc (Candida tropicalis): 29 mm

O=C(N[C@H](CO)[C@H](O)c1ccc([N+](=O)[O-])cc1)C(Cl)Cl [CHLORAMPHENICOL]
zone of inhibition at 30 µg/disc (Escherichia coli [12]): 26.6 mm
zone of inhibition at 30 µg/disc (Bacillus cereus [13]): 23.4 mm
zone of inhibition at 30 µg/disc (Escherichia coli [14]): 10.5 mm
zone of inhibition at 30 µg/disc (Bacillus spizizenii [15]): 31 mm
zone of inhibition at 30 µg/disc (Staphylococcus aureus [16]): 29.6 mm
zone of inhibition at 30 µg/disc (Pseudomonas aeruginosa [17]): 21.9 mm
